Measurements published in ChEMBL document CHEMBL1124806, “Synthesis of quaternary amine ether lipids and evaluation of neoplastic cell growth inhibitory properties” (J Med Chem, 1990).

Columns and labels:
[1] = system: HL-60; test: Inhibition of neoplastic cell proliferation in the HL-60 human promyelocytic leukemia cells; format: functional; conditions: read-out: ID50 (the source's name)
How it was run: (§1)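 HL-60 cells are kept in RPMI 1640 with 10% FBS and 2 mM glutamine under 5% CO2. They are seeded at 5 × 10^5 cells/mL with a range of lipid concentrations, diluted into medium from 1 mg/mL ethanol stocks. After 48 h, viable cells are counted by hemocytometer with trypan blue. ID50 values are averaged, and SD is taken from the averaged ID50s.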

[2] = system: HL-60; test: Inhibition of neoplastic cell proliferation with the HL-60 human promyelocytic leukemia cells; format: functional; conditions: read-out: ID50 (the source's name); how it was run: as §1
[3] = biological target: Protein kinase C (PKC); test: Inhibition of Protein Kinase C (PKC) isolated from HL-60 human promyelocytic leukemia cells; format: cell-free
How it was run: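 Partially purified PKC from HL-60 cells, pH 7.5, in 25 mM Tris, 10 mM MgCl2, 0.1 mM CaCl2, 40 μg/mL histone, 20 μg/mL phosphatidylserine, 2.5 μM OAG, and 10 μM ATP with [γ-32P]ATP. Analogue in ethanol is added before the enzyme starts the reaction, with a 0.1% ethanol control. The reaction runs 20 min at 30 °C and is stopped with BSA and ice-cold 25% TCA. Filter-bound 32P-histone is counted; duplicates.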

CCCCCCCCCCCCCCCCOCC(C[n+]1ccccc1)OCC (stereo unspecified)
IC50 [1]: 1010 nM

CCCCCCCCCCCCCCCCSCC(C[N+](C)(C)CCO)OC (stereo unspecified)
IC50 [2]: 4660 nM

CCCCCCCCCCCCCCCCCCSCC(C[N+](C)(C)CCCO)OC.[I-] (stereo unspecified)
IC50 [3]: 5000 nM
IC50 [1]: 3350 nM

CCCCCCCCCCCCCCCCOCC(C[N+](C)(C)C)OC.[Br-] (stereo unspecified)
IC50 [3]: > 40000 nM
IC50 [1]: 1590 nM

CCCCCCCCCCCCCCCCSCC(C[N+](C)(C)C)OC.[Br-] (stereo unspecified)
IC50 [3]: 25000 nM
IC50 [1]: 2200 nM

CCCCCCCCCCCCCCCCSCC(C[N+](C)(C)CCO)OCC (stereo unspecified)
IC50 [2]: 3720 nM

CCCCCCCCCCCCCCCCOCC(COCC[N+](C)(C)C)OC.[Br-] (stereo unspecified)
IC50 [3]: 31000 nM
IC50 [1]: 1850 nM

CCCCCCCCCCCCCCCCOCCCOCCCC[N+](C)(C)C
IC50 [1]: 1560 nM

CCCCCCCCCCCCCCCCOCCC[N+](C)(C)C.[Br-]
IC50 [3]: > 40000 nM
IC50 [1]: 1610 nM

CCCCCCCCCCCCCCCCCCOCC(COCCCC[N+](C)(C)C)OCC (stereo unspecified)
IC50 [1]: 1260 nM

CCCCCCCCCCCCCCCCCC1OCC(COCCCC[N+](C)(C)C)O1 (stereo unspecified)
IC50 [1]: 2820 nM

CCCCCCCCCCCCCCCCOCC(C[N+](CC)(CC)CC)OCC (stereo unspecified)
IC50 [1]: 680 nM

CCCCCCCCCCCCCCCCCC1OCC(C[N+](C)(C)CCCO)O1.[Br-] (stereo unspecified)
IC50 [3]: 13000 nM
IC50 [1]: 6470 nM

CCCCCCCCCCCCCCCCOCCC[n+]1ccccc1.[Br-]
IC50 [3]: > 40000 nM
IC50 [1]: 820 nM

CCCCCCCCCCCCCCCCOCC(C[N+]1(C)CCC(O)CC1)OCC (stereo unspecified)
IC50 [1]: 2720 nM

CCCCCCCCCCCCCCCCSCC(C[N+](C)(C)CCCO)OCC (stereo unspecified)
IC50 [2]: 2950 nM

CCCCCCCCCCCCCCCCOCC(COCCCC[N+](C)(C)C)OCC.[Br-] (stereo unspecified)
IC50 [3]: > 40000 nM
IC50 [1]: 1860 nM

CCCCCCCCCCCCCCCCSCC(COCCCC[N+](C)(C)C)OCC (stereo unspecified)
IC50 [1]: 1830 nM

CCCCCCCCCCCCCCCCOCC(COCCCCCC[N+](C)(C)C)OC.[Br-] (stereo unspecified)
IC50 [3]: > 40000 nM
IC50 [1]: 1750 nM

CCCCCCCCCCCCCCCCOCC(COCCCC[N+](C)(C)C)OC.[Br-] (stereo unspecified)
IC50 [3]: > 40000 nM
IC50 [1]: 2300 nM

CCCCCCCCCCCCCCCCOCC(COCCCCCCCCCC[N+](C)(C)C)OC (stereo unspecified)
IC50 [1]: 3790 nM

CCCCCCCCCCCCCCCCOCC(COCCC[N+](C)(C)C)OC (stereo unspecified)
IC50 [1]: 1200 nM

CC1(C)OCC(C[N+](C)(C)CCO)O1 (stereo unspecified)
IC50 [1]: > 10000 nM

CCCCCCCCCCCCCCCCOCC(COCCCC[n+]1ccccc1)OCC (stereo unspecified)
IC50 [1]: 780 nM

CCCCCCCCCCCCCCCCCCOCC(COP(=O)([O-])OCC[N+](C)(C)C)OC (stereo unspecified) [EDELFOSINE]
IC50 [3]: 12000 nM
IC50 [1]: 2010 nM
